Compound activity from PubChem.
UCH37 DUB inh: inhibitors of human UCH37 deubiquitinase, primary screen, biochemical, Ub-AMC cleavage, fluorescence; purified proteasome/UCH37; inhibition, % (concentration not given with the values); 330,000 tested, 0.33% active; AID 588478, 2011;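 active means mean inhibition over replicate wells above about 20%, limit read from the data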;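 further: 0% = compound-free wells with enzyme and 100% = wells lacking proteasome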
Target sequence (Q9Y5K5 whole entry, looked up): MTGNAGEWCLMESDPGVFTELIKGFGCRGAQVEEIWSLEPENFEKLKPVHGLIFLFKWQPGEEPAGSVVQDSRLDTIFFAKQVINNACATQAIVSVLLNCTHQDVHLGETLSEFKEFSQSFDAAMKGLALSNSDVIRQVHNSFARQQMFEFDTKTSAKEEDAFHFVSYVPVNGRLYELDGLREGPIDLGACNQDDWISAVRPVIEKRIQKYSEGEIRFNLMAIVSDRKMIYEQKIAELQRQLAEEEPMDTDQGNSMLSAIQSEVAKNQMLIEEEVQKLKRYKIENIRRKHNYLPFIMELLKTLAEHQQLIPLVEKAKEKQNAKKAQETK
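Schedule: 30 min plus 25 min, room temperature / Material: human UCH37 within purified proteasomes / Technique: AMC fluorescence intensity at 355/460 nm / Buffer or medium: pH 7.4 Tris-HCl (50 mM) with ovalbumin, ATP-MgCl2, DTT / Controls: wells without proteasome as full block, compound-free enzyme plus substrate as uninhibited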
NadD block: inhibitors of S. aureus NadD, primary screen, biochemical, colorimetric, uHTS; Nicotinate-nucleotide adenylyltransferase NadD (Staphylococcus aureus N315); purified NadD enzyme, colorimetric absorbance read-out; inhibition, % at 20 µM; 360,000 tested, 0.78% active; AID 602399, 2012; in the data active means inhibition above about 26%
SENP1 FRET inh: human SENP1 catalytic domain inhibitors, primary screen, biochemical, FRET, uHTS; AID 624204, 2012; recombinant SENP1 catalytic domain, CyPet-SUMO1-YPet FRET cleavage; 360,000 tested, 0.21% active; Sentrin-specific protease 1 (Homo sapiens), Q9P0U3; inhibition, % at 10 µM;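 active means inhibition at least 30% at 10 µM, raw YFP signal under a set limit, fluorescence ratio 0.5 to 1.5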;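 further: 0% = enzyme with DMSO and 100% = no enzyme wells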
Target sequence (Q9P0U3 419-644 limits assumed): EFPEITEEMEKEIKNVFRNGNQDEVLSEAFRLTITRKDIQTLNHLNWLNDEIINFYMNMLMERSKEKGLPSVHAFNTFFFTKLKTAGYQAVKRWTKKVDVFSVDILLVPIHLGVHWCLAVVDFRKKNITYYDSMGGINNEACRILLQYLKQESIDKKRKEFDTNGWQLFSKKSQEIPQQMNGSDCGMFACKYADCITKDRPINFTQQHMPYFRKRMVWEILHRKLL
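Test system: hSENP1 catalytic domain, recombinant; Amount: 20 pM final SENP1 enzyme; Medium: Tris pH 8 buffer plus EDTA, NaCl, BME, BSA, NP40, catalase; Schedule: 50 min enzyme reaction, room temperature, light-protected; Technique: FRET fluorescence in CFP and YFP emission channels; Controls: no-enzyme wells low, DMSO-plus-enzyme wells high control.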
ATG4B inh: ATG4B protease inhibitors, primary screen, biochemical, fluorescence, uHTS; Cysteine protease ATG4B (Homo sapiens), Q9Y4P1; 340,000 tested, 0.51% active; inhibition, % at 8.33 µM; AID 504462, 2011; ATG4B cleavage of LC3-PLA2, NBD-HPC fluorescence, 1 h; in the data active means inhibition above about 40%
NR3A LBD binder: binders of NR3A ligand-binding domain, primary screen, biophysical, differential scanning fluorimetry, uHTS; Glutamate receptor ionotropic, NMDA 3A (GRIN3A) ligand-binding domain; NR3A LBD differential scanning fluorimetry, Tm shift; 0% = protein alone, 100% = glycine-bound protein; 340,000 tested, 2.5% active; Tm shift relative to glycine control, % at 25 µM; AID 1259313, 2017;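 active means melting temperature shift of at least 10% of the positive control shift, at one fixed dose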
* marks the source's active call; other numbers are inactive results; i = inactive; · = no result given. Shown are actives, neighbours in structure and some others; about 3.6% of the full set was active somewhere.

SMILES	UCH37 DUB inh	NadD block	SENP1 FRET inh	ATG4B inh	NR3A LBD binder
Oc1c(Cl)cc(Cl)cc1/C=C/c1ccc2cccc(O)c2n1	2	15	-25	30	25*
NC(=NOC(=O)C1CC1)c1ccc([N+](=O)[O-])s1	8	·	·	·	·
COc1ccc(O)c(CNn2c(-c3ccc(Br)cc3)nc3ccccc3c2=O)c1	0	4	0	-4	-9
CCCOc1ccc(NC(=O)C2CC(=O)N/C(=N/N=C(C)/C=C/c3ccc(N(C)C)cc3)S2)cc1 (stereo not given)	-7	56*	-26	19	-5
COCc1cc(C)nc(OCC(=O)NN=Cc2ccccc2O)c1C#N	-4	·	·	·	·
O=C(CN1C(=O)S/C(=C\C=C\c2ccccc2)C1=O)Nc1ccc(O)cc1	·	5	3	5	15*
Cc1ccnc(NS(=O)(=O)c2ccc(N3C(=O)c4ccccc4C3=O)cc2)n1	·	1	3	1	-8
CC(=O)OC[C@H]1O[C@H](CC=NOC[C@@H](O)[C@H]2O[C@@H]3OC(C)(C)O[C@@H]3[C@H]2O)C=C[C@@H]1OC(C)=O	1	·	·	·	·
O=C(N=Nc1c(O)[nH]c2ccc(F)cc12)c1ccc(NS(=O)(=O)c2cccs2)cc1	6	39*	3	1	0
COc1ccc(S(=O)(=O)N(CCN2CCOCC2)Cc2cc(OC)ccc2OC)cc1	3	-5	0	-15	16*
COc1ccc(-c2nnc(SCC(=O)N3CCCC3=O)n2N)cc1OC	-2	-3	1	-4	19*
COc1cc(Cl)cc(C(c2c(C(=O)O)[nH]c3ccccc23)c2c(C(=O)O)[nH]c3ccccc23)c1O	7	22	1	10	22*
COc1ccc(/C=C(\C#N)C(=O)NCC2CCCO2)cc1OC (stereo not given)	5	-1	3	-2	-1
O=C(Nc1ccc(N2CCOCC2)c(Cl)c1)c1ccccc1Cl	2	1	-1	-5	19*
CC(=NNS(=O)(=O)c1ccc(C)c([N+](=O)[O-])c1)c1cccs1	4	·	·	·	·
CCOC(CN=c1nc(N(C)C)ss1)OCC	·	-3	-1	-2	22*
Fc1ccc(C=NNc2nc3ccccc3[nH]2)cc1F	4	·	·	·	·
FC(F)(F)c1cnc(NN=Cc2ccncc2)c(Cl)c1	11	·	·	·	·
CC12CCC(C(=O)NN=Cc3ccc(O)cc3)(OC1=O)C2(C)C (stereo not given)	3	·	·	·	·
NC(CC(=O)Nc1cc(C(F)(F)F)ccc1Cl)=NO	1	·	·	·	·
Cc1ccc(N2C(=O)CSC2=NC(=S)Nc2ccccc2)cc1	9	·	·	·	·
CCN(CC)c1ccc(NC(=O)C2CC(=O)N(Cc3ccccc3)C2)cc1 (stereo not given)	4	-1	0	-10	0
O=C(NCc1cccs1)C1CCC(CNS(=O)(=O)c2ccc(Br)s2)CC1 (stereo not given)	2	-4	0	-3	0
CCN(CC)c1ccc(C=NO)cc1	2	·	·	·	·
COC(=O)C1CCN(C(c2ccc(OC)c(OC)c2)c2sc3nc(C)nn3c2O)CC1 (stereo not given)	6	-2	4	-4	13*
SMILES	UCH37 DUB inh	NadD block	SENP1 FRET inh	ATG4B inh	NR3A LBD binder
CC(=O)Nc1ccc(S(=O)(=O)NC2(C(F)(F)F)NC(=O)N(c3ccc(C)cc3)C2=O)cc1 (stereo not given)	3	-7	1	-3	10*
CC(NO)C(=NO)c1cccs1 (stereo not given)	3	·	·	·	·
CCNC(=S)N(Cc1ccccc1)Cc1nc2ccccc2c(=O)[nH]1	-49	1	2	-9	10*
COc1ccc(NC(=O)c2ccco2)cc1NC(=O)c1ccco1	1	-1	1	0	-2
O=C(NC(=S)Nc1nc2ccccc2s1)c1cccs1	4	-2	-6	-1	27*
CCCCn1c(SCC(=O)Nc2ccc(NC(C)=O)cc2)nc2ccccc2c1=O	·	-3	0	4	33*
Clc1nc(-c2ccccn2)nc2scc(-c3ccccc3)c12	3	5	-1	8	24*
CCOC(=O)c1sc(=S)n(C)c1NC(=O)c1ccccc1	6	3	0	-6	16*
O=C(NC(=S)Nc1ccc(NC(=O)c2ccccc2)cc1)c1ccc(F)cc1	2	2	6	7	20*
Cc1ccc(NC(=S)NCCc2c[nH]c3ccccc23)c(C)c1	3	-7	3	-4	12*
C[C@H]1CN(S(=O)(=O)c2c(F)cccc2F)CCN1S(=O)(=O)c1ccc2c(c1)OCCO2	3	-12	2	1	11*
COc1ccc(Br)cc1/C=N/NC(=O)CNC(=O)/C=C/c1ccccc1	·	13	-15	5	2
O=C(NCCCCc1ccccc1)NC[C@@H]1CC[C@@H](Cc2ccc(-c3ccccc3)cc2)O1	0	1	-1	35	-1
COc1ccc(C(=O)/C(C#N)=N/Nc2cccc([N+](=O)[O-])c2)cc1	·	9	4	3	10*
CN(C)c1ccc(Cc2cc3c(O)ccc(O)c3cc(Cc3ccc(N(C)C)cc3)c2=O)cc1	·	68*	7	31	-30
O=[N+]([O-])c1cc(/C=N/NC(=S)Nc2ccccc2Cl)ccc1Cl	·	15	1	-8	18*
COCCN1C=C2C(=O)C(C)(OC(=O)CCC(=O)OC)C(=O)C(Br)=C2C=C1c1ccc(OC)cc1 (stereo not given)	·	-1	-64	-3	1
Clc1cccc(-c2ccc(-c3nc4ccccn4c3NCc3ccccc3)cc2)c1	i	-1	-31	9	20*
CC(C)COc1ccc(-c2nn(-c3ccccc3)cc2C(=O)Nc2nccs2)cc1	5	17	2	-7	10*
CCC(=NCc1ccccc1)C1=C(O)C(C(=O)OC)C(C)(C)CC1=O (stereo not given)	3	4	0	-2	-1
O=C1NN(c2cccc(Br)c2)C(=O)/C1=C\c1ccc(O)cc1	·	4	-1	-6	15*
O=S(=O)(NCc1ccccc1)c1ccc(F)cc1Br	-2	-5	3	3	1
O=C(NCCc1ccccc1)c1ccc(NC(=O)C2CC2)cc1	·	1	3	1	-1
